Measurements published in ChEMBL document CHEMBL1157912, “Impact of nature and length of linker incorporated in agonists on toll-like receptor 9-mediated immune responses” (J Med Chem, 2010).

Assays:
[1] = molecular target: T1, Toll-like receptor 9 (Homo sapiens) (UniProt Q9NR96); test: Induction of TLR9-mediated immune stimulation in human PBMC assessed as MIP1alpha production at 2 ug/ml after 24 hrs by luminex multiplex assay (RVb = 0.01 ng/ml)
T1 sequence (whole entry): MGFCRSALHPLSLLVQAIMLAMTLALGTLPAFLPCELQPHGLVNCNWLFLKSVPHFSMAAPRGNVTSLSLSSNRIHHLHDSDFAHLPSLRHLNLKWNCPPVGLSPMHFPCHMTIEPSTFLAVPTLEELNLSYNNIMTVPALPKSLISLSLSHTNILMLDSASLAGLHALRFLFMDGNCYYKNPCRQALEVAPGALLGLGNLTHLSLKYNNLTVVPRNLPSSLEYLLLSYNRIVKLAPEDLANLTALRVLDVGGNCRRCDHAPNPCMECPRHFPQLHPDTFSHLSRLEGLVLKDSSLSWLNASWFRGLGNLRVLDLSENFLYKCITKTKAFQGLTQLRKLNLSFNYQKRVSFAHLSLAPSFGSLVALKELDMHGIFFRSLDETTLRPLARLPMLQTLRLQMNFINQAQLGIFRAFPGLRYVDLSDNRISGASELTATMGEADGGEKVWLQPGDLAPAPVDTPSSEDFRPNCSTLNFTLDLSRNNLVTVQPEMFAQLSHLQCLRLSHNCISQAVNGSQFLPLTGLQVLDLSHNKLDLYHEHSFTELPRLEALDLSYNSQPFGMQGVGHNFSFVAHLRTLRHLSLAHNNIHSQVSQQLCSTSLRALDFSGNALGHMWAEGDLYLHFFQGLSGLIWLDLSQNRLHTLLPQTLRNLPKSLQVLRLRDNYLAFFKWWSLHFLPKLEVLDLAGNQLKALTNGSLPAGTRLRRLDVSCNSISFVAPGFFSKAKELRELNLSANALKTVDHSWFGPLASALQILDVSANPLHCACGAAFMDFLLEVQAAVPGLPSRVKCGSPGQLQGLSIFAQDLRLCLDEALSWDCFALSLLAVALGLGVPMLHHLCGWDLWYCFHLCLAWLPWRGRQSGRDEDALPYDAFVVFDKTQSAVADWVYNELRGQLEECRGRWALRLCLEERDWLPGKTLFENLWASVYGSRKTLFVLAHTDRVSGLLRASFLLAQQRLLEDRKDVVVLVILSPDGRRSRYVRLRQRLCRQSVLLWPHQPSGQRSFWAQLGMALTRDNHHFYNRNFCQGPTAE

[2] = molecular target: T1, Toll-like receptor 9 (Homo sapiens); test: Induction of TLR9-mediated immune stimulation in human PBMC assessed as IL2R production at 10 ug/ml after 24 hrs by luminex multiplex assay (RVb = 0.02 +/- 0.01 ng/ml)
[3] = molecular target: T1, Toll-like receptor 9 (Homo sapiens); test: Induction of TLR9-mediated immune stimulation in human PBMC assessed as RANTES production at 2 ug/ml after 24 hrs by luminex multiplex assay (RVb = 0.05 +/- 0.04 ng/ml)
[4] = molecular target: T1, Toll-like receptor 9 (Homo sapiens); test: Induction of TLR9-mediated immune stimulation in human PBMC assessed as IP10 production at 2 ug/ml after 24 hrs by luminex multiplex assay (RVb = 0.00 ng/ml)
[5] = molecular target: T1, Toll-like receptor 9 (Homo sapiens); test: Induction of TLR9-mediated immune stimulation in human PBMC assessed as IL1Ralpha production at 10 ug/ml after 24 hrs by luminex multiplex assay (RVb = 0.12 +/- 0.03 ng/ml)
[6] = molecular target: T1, Toll-like receptor 9 (Homo sapiens); test: Induction of TLR9-mediated immune stimulation in human PBMC assessed as MIP1beta production at 2 ug/ml after 24 hrs by luminex multiplex assay (RVb = 0.03 +/- 0.02 ng/ml)
[7] = molecular target: T1, Toll-like receptor 9 (Homo sapiens); test: Induction of TLR9-mediated immune stimulation in human PBMC assessed as IL12 production at 10 ug/ml after 24 hrs by luminex multiplex assay (RVb = 0.00 ng/ml)
[8] = molecular target: T2, Toll-like receptor 9 (Mus musculus) (UniProt Q9EQU3); test: Induction of TLR9-mediated IL6 production in C57BL/6 mouse spleen cells after 24 hrs by ELISA; assay type: cell-based
T2 sequence (whole entry): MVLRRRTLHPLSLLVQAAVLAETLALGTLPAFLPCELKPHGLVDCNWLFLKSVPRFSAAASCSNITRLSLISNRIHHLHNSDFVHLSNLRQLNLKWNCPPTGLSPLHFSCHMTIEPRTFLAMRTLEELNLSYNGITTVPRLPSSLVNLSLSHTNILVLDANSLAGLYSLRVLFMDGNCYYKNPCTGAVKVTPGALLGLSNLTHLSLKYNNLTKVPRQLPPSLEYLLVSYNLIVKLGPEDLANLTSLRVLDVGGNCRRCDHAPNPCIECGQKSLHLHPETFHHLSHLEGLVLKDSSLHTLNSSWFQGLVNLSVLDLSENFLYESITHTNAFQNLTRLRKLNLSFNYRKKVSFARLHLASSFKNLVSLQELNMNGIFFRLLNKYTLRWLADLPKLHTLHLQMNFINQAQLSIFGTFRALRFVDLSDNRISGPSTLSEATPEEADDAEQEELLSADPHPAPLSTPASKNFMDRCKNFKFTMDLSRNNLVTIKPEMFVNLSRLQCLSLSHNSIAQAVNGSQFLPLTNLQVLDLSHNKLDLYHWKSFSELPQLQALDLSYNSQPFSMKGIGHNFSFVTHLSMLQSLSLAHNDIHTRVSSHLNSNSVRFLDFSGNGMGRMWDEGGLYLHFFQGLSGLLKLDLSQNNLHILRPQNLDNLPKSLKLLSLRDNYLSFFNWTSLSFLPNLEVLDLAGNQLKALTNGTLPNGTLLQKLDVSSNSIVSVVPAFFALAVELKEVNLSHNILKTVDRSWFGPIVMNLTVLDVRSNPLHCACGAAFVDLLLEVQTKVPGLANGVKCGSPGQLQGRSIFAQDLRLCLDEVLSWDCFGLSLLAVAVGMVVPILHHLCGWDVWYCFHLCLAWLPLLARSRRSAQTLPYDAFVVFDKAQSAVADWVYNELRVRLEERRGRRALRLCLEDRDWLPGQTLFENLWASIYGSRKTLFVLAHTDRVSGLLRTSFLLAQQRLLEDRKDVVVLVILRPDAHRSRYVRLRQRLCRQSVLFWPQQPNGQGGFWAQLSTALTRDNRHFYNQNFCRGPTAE
Outline: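 C57BL/6 mouse spleen cells were cultured with agonists at 0.1, 0.3, 1, 3 and 10 μg/mL for 24 h. Secreted IL-12 and IL-6 in the supernatants were measured by ELISA. Values are averages of triplicate wells from one representative of at least two independent experiments.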

[9] = molecular target: T1, Toll-like receptor 9 (Homo sapiens); test: Induction of TLR9-mediated immune stimulation in human PBMC assessed as RANTES production at 10 ug/ml after 24 hrs by luminex multiplex assay (RVb = 0.05 +/- 0.04 ng/ml)
[10] = molecular target: T1, Toll-like receptor 9 (Homo sapiens); test: Induction of TLR9-mediated human B cell proliferation assessed as [3H]thymidine uptake after 56 hrs by scintillation counting
Outline: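 B cells were purified from human PBMCs (healthy volunteers), about 1 × 10⁵ cells, and stimulated with various agonist concentrations for 56 h. Cells were then pulsed with 0.75 μCi [³H]-thymidine and harvested 16 h later. Incorporation was counted by scintillation and reported as cpm.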

| Activity [1] | Activity [2] | Activity [3] | Activity [4] | Activity [5] | Activity [6] | Activity [7] | Activity [8] | Activity [9] | Activity [10] | Structure (SMILES) |
| --- | --- | --- | --- | --- | --- | --- | --- | --- | --- | --- |
| 0.04 ng/mL | 0.07 ng/mL | 0.16 ng/mL | 0.01 ng/mL | 33.8 ng/mL | 0.07 ng/mL | 0.05 ng/mL | Dose-dependent effect | 0.52 ng/mL | – | Cc1cn([C@H]2C[C@H](OCC(O)COP(=O)(S)O[C@H]3C[C@H](n4cc(C)c(=O)[nH]c4=O)O[C@@H]3COP(=O)(S)O[C@H]3[C@@H](O)[C@H](n4ccc(N)nc4=O)O[C@@H]3COP(=O)(S)O[C@H]3[C@@H](O)[C@H](n4cnc5c(N)ncnc54)O[C@@H]3COP(=O)(S)O[C@H]3[C@@H](O)[C@H](n4cnc5c(N)ncnc54)O[C@@H]3COP(=O)(S)O[C@H]3[C@@H](O)[C@H](n4ccc(N)nc4=O)O[C@@H]3COP(=O)(S)O[C@H]3[C@@H](O)[C@H](n4ccc(N)nc4=O)O[C@@H]3COP(=O)(S)O[C@H]3[C@@H](O)[C@H](n4cnc5c(N)ncnc54)O[C@@H]3COP(=O)(S)O[C@H]3[C@@H](O)[C@H](n4ccc(N)nc4=O)O[C@@H]3COP(=O)(S)O[C@H]3[C@@H](O)[C@H](n4cnc5c(N)ncnc54)O[C@@H]3COP(=O)(S)O[C@H]3[C@@H](O)[C@H](n4ccc(N)nc4=O)O[C@@H]3COP(=O)(S)O[C@H]3[C@@H](O)[C@H](n4cnc5c(N)ncnc54)O[C@@H]3CO)[C@@H](COP(=O)(S)O[C@H]3[C@@H](O)[C@H](n4ccc(N)nc4=O)O[C@@H]3COP(=O)(S)O[C@H]3[C@@H](O)[C@H](n4cnc5c(N)ncnc54)O[C@@H]3COP(=O)(S)O[C@H]3[C@@H](O)[C@H](n4cnc5c(N)ncnc54)O[C@@H]3COP(=O)(S)O[C@H]3[C@@H](O)[C@H](n4ccc(N)nc4=O)O[C@@H]3COP(=O)(S)O[C@H]3[C@@H](O)[C@H](n4ccc(N)nc4=O)O[C@@H]3COP(=O)(S)O[C@H]3[C@@H](O)[C@H](n4cnc5c(N)ncnc54)O[C@@H]3COP(=O)(S)O[C@H]3[C@@H](O)[C@H](n4ccc(N)nc4=O)O[C@@H]3COP(=O)(S)O[C@H]3[C@@H](O)[C@H](n4cnc5c(N)ncnc54)O[C@@H]3COP(=O)(S)O[C@H]3[C@@H](O)[C@H](n4ccc(N)nc4=O)O[C@@H]3COP(=O)(S)O[C@H]3[C@@H](O)[C@H](n4cnc5c(N)ncnc54)O[C@@H]3CO)O2)c(=O)[nH]c1=O (some centres undefined) |
| 0.05 ng/mL | 0.12 ng/mL | 0.31 ng/mL | 0.02 ng/mL | 63 ng/mL | 0.12 ng/mL | 0.17 ng/mL | Dose-dependent effect | 1.15 ng/mL | Dose-dependent effect | Cc1cn([C@H]2C[C@H](OCCC(O)CCOP(=O)(S)O[C@H]3C[C@H](n4cc(C)c(=O)[nH]c4=O)O[C@@H]3COP(=O)(S)O[C@H]3[C@@H](O)[C@H](n4ccc(N)nc4=O)O[C@@H]3COP(=O)(S)O[C@H]3C[C@H](n4cc(C)c(=O)[nH]c4=O)O[C@@H]3COP(=O)(S)O[C@H]3C[C@H](n4cc(C)c(=O)[nH]c4=O)O[C@@H]3COP(=O)(S)O[C@H]3C[C@H](n4ccc5c(=O)[nH]c(N)nc54)O[C@@H]3COP(=O)(S)O[C@H]3[C@@H](O)[C@H](n4ccc(N)nc4=O)O[C@@H]3COP(=O)(S)O[C@H]3C[C@H](n4cc(C)c(=O)[nH]c4=O)O[C@@H]3COP(=O)(S)O[C@H]3[C@@H](O)[C@H](n4cnc5c(=O)[nH]c(N)nc54)O[C@@H]3COP(=O)(S)O[C@H]3C[C@H](n4cc(C)c(=O)[nH]c4=O)O[C@@H]3COP(=O)(S)O[C@H]3[C@@H](O)[C@H](n4ccc(N)nc4=O)O[C@@H]3COP(=O)(S)O[C@H]3C[C@H](n4cc(C)c(=O)[nH]c4=O)O[C@@H]3CO)[C@@H](COP(=O)(S)O[C@H]3[C@@H](O)[C@H](n4ccc(N)nc4=O)O[C@@H]3COP(=O)(S)O[C@H]3C[C@H](n4cc(C)c(=O)[nH]c4=O)O[C@@H]3COP(=O)(S)O[C@H]3C[C@H](n4cc(C)c(=O)[nH]c4=O)O[C@@H]3COP(=O)(S)O[C@H]3C[C@H](n4ccc5c(=O)[nH]c(N)nc54)O[C@@H]3COP(=O)(S)O[C@H]3[C@@H](O)[C@H](n4ccc(N)nc4=O)O[C@@H]3COP(=O)(S)O[C@H]3C[C@H](n4cc(C)c(=O)[nH]c4=O)O[C@@H]3COP(=O)(S)O[C@H]3[C@@H](O)[C@H](n4cnc5c(=O)[nH]c(N)nc54)O[C@@H]3COP(=O)(S)O[C@H]3C[C@H](n4cc(C)c(=O)[nH]c4=O)O[C@@H]3COP(=O)(S)O[C@H]3[C@@H](O)[C@H](n4ccc(N)nc4=O)O[C@@H]3COP(=O)(S)O[C@H]3C[C@H](n4cc(C)c(=O)[nH]c4=O)O[C@@H]3CO)O2)c(=O)[nH]c1=O (some centres undefined) |
